# Source: publication PMC4070457 (Drugs in R&D, 2014)
# Tests used:
# [1] = Pharmacokinetics of FA after IV and oral; format: in vivo, Sprague-Dawley rats; conditions: for clearance: Sprague-Dawley, rat, serum, iv
# [2] = Tolerability / toxicity observation during the pharmacokinetic studies; format: in vivo, Sprague-Dawley rats
# Outline: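 Male Sprague-Dawley rats with jugular catheters were watched for toxic signs, including chromodacryorrhea, while on the pharmacokinetic study. Nine rats each received 25 mg/kg IV and 25 mg/kg PO (gavage) in saline, with sampling to 8 h. Separate IV dosing was at 10, 25 and 75 mg/kg. Animals were killed in a CO2 chamber after each study.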
# [3] = oral 20 mg/kg, acyl carbon radiolabelled FA; cited from earlier work
# [4] = cited from earlier work
# [5] = cited from earlier work; remark: listed apart in the source
# HNSCC = conditions: oral dose of 25 mg/kg per day; cited from earlier work
structure (smiles),measurement,setting,value
"CCCCc1ccc(C(=O)O)nc1 [fusaric acid, 5-butlypicolinic acid]",time until FA serum concentration fell below the lower limit of quantitation (10 µM),"[1]; 25 mg/kg IV or PO, all animals",≤ 4 h
same,Vd (apparent volume of distribution),"[1]; 25 mg/kg oral, average",182 ± 27 mL
same,clearance,"[1]; 10 mg/kg, 10 mg/kg IV",0.783 mL/min
same,clearance,"[1]; 25 mg/kg, 25 mg/kg IV",1.35 mL/min
same,"Toxicity (i.e., chromodacyrea)","[2]; 25 mg/kg IV and PO, nine animals",not observed
same,adverse effects,"[2]; IV doses of 10, 25, and 75 mg/kg",no adverse effects observed
same,calculated FA concentration at peak radioactivity,[3],42 ± 7.4 µg/mL
same,FA excreted unchanged in the urine,[4],< 5%
same,dose at which adverse effects were observed,[5],100 mg/kg
same,efficacy toward HNSCC,HNSCC,efficacious
